Reference: PubChem BioAssay AID504830 (Southern Research Specialized Biocontainment Screening …, 2011)

test system: HEp-2 cells, RSV plaque reduction, virus titer; assay: RSV plaque-forming yield inhibition – cell-based, plaque reduction (AID 504830); details: at 25 µM; hits give low values
Method in brief: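 Signal: HEp-2 plaque titration, 1% Avicel overlay, six days, neutral red stain / Assay system: RSV Long-infected HEp-2 cells / Timing: 48 h compound exposure at 37 °C after infection / Reagent: RSV Long strain at MOI 0.1, 2 h infection / Doses: post-infection compound, 0.5% DMSO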

Compound	log virus titer change
COc1ccc(C)c(NC(=O)[C@@H]2CCCN2S(=O)(=O)c2cccc3cccnc23)c1	-1
Cc1ccc(NC(=O)C2CCCN2S(=O)(=O)c2cccc3cccnc23)c(C)c1 (centres undefined)	-2.1
Cc1ccc(C)c(NC(=O)[C@@H]2CCCN2S(=O)(=O)c2cccc3cccnc23)c1	-2
Cc1ccc(NC(=O)[C@@H]2CCCN2S(=O)(=O)c2cccc3cccnc23)c(C)c1	-1
